Compounds with a hit are over-represented: about 3.5% of the library has one in this group of screens.
MrgX1 antag: antagonists of human MrgX1 receptor, primary screen, HEK293 cells, Fluo-4 calcium flux. Mas-related G-protein coupled receptor member X1 (Homo sapiens), Q96LB2. BAM8-22 antagonism; hits give low values. B-score at 10 µM. 1.3% of 310,000 active. AID 588676, 2011;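 active = calcium-response B-score plate-corrected more than 3 library SD below zero, starting fluorescence within 5 deviations, no agonist response on first addition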;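 note: peak minus trough fluorescence over baseline after final BAM8-22 challenge near maximal dose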
Target sequence (Q96LB2 whole entry, looked up): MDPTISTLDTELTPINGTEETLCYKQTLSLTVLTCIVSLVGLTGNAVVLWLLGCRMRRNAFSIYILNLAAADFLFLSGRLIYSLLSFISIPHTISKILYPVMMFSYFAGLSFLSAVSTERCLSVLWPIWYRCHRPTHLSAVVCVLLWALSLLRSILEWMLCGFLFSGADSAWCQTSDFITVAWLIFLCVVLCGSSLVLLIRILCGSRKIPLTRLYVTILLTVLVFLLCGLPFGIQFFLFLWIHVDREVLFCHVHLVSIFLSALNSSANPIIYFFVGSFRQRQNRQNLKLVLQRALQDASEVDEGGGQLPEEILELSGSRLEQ
MrgX1 PAM: positive allosteric modulators of MrgX1, primary screen, HEK293 cells, Fluo-4 calcium flux; Mas-related G-protein coupled receptor member X1 (Homo sapiens), Q96LB2; FDSS; hits give high values; B-score at 10 µM; 0.63% of 310,000 active;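 active = plate-corrected calcium response at least 3 library SD above typical, normal starting fluorescence, not activating the receptor alone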;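 note: compound read alongside a low EC10 to EC30 dose of BAM8-22 agonist; peak minus trough fluorescence over baseline measured at the second addition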
RGS4 pot: RGS4 potentiators or activators, primary screen, cell-based, HEK293 M3R inducible RGS4, calcium flux; carbachol calcium flux Fluo4; hits give low values; B-score at 10 µM; 0.92% of 310,000 active; AID 463111, 2010;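 active = B-score of the integrated calcium signal more than 4 SD below the library mean, with starting fluorescence not abnormally high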;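 note: negative B-score means reduced calcium response which marks RGS4 activation or potentiation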
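Material: Inducible-RGS4 HEK293 cells carrying M3 receptor; also added: carbachol at ECmax as muscarinic agonist stimulus; incubation: compound preincubation 20 min at room temperature before agonist; signal: Fluo4-AM (2 µM) calcium-flux fluorescence, kinetic read; measure: integrated calcium ratio converted to B score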
RGS4 block: RGS4 inhibitors, primary screen, cell-based, HEK293 M3R inducible RGS4, calcium flux; Fluo-4 calcium flux; hits give high values; triggered by carbachol at its EC20; B-score at 10 µM; AID 463165, 2010; 0.45% of 310,000 active;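 active = B-score, a plate-corrected calcium signal, over three deviations above library mean, with baseline fluorescence within five deviations of library mean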;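 note: RGS4 expression induced by doxycycline in cells with stable M3 receptor; B-score is computed from the integrated fluorescence ratio over baseline after carbachol; higher B-score means a larger calcium signal and so more RGS4 inhibition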
MrgX1 ag: agonists of human MrgX1 receptor, primary screen, HEK293 cells, Fluo-4 calcium flux | B-score at 10 µM | 0.44% of 310,000 active | AID 588627, 2011 | Fluo-4 calcium fluorescence, agonist mode; hits give high values;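 active = calcium response B-score plate-corrected fluorescence ratio at least 3 library SD, with starting fluorescence B-score inside 5 SD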
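Material: MrgX1-expressing HEK293 cells; input: 15,000 cells per well; doses: test compound given as first of three sequential additions; schedule: overnight plating before 1 h dye loading; technique: Fluo-4 NW calcium-flux fluorescence, kinetic read; evaluation: baseline-normalised fluorescence change ratio, B-scored; control set: plate-wise positive and negative controls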
Starred values were filed as active, the others as inactive; i = inactive; · = not tested or not shown.

SMILES	MrgX1 antag	MrgX1 PAM	RGS4 pot	RGS4 block	MrgX1 ag
COc1ccc2c(/C=N/Nc3ccc(C(=O)O)cc3)c[nH]c2c1	i	i	i	i	32*
CCOc1ccc(NC2OCC(O)C(O)C2O)c([N+](=O)[O-])c1 (centres undefined)	-5.1*	i	i	i	i
O=C(c1ccccc1)C(CCC(CN1CCOCC1)C(=O)c1ccccc1)CN1CCOCC1 (centres undefined)	i	i	i	i	i
O=[N+]([O-])c1ccc(N/N=C\c2cccn2-c2ccccc2)nc1	i	8*	i	i	i
CC1(C)CC(=O)c2sc(NS(=O)(=O)c3ccc([N+](=O)[O-])cc3)nc2C1	i	8*	i	i	i
O=[N+]([O-])c1cnc2ccccc2c1	i	i	i	i	i
COCCCNC(=O)c1ccc(Cn2c(=O)c3ccccc3n(Cc3ccccc3C#N)c2=O)cc1	i	i	i	i	i
COC(=O)c1c(NC(=O)Cn2cnc([N+](=O)[O-])n2)sc2c1CCC(C)C2 (centres undefined)	i	i	-7.6*	i	i
O=C(c1ccco1)N1CCN(C(=O)c2ccccc2NS(=O)(=O)c2ccc(F)cc2)CC1	i	i	i	i	i
Cc1ccc(S(=O)(=O)NCC(=O)N/N=C/c2ccccc2O)cc1	-5.4*	i	i	i	i
Cc1ccc(NC(=O)c2ccccc2Br)cc1S(=O)(=O)N(C)C	i	i	i	i	i
CCOc1ccc(CCNC(=O)COC(=O)/C=C/c2ccccc2OC)cc1OCC	i	16*	i	i	i
CC1(C)CC(=O)C(C=Nc2ccccc2C(=O)O)=C(O)C1	i	i	i	i	i
O=C(CCN1C(=O)S/C(=C\c2cccs2)C1=O)NC1=NCCS1	i	i	i	i	i
O=C(NCc1ccc(OC(F)(F)F)cc1)C1CC(c2ccccc2C(F)(F)F)=NO1 (centres undefined)	i	i	i	i	i
C=CCOc1ccc(/C=C2\SC(=Nc3cccnc3)NC2=O)cc1	-4.9*	i	i	i	i
CCc1cc(CNC(=O)C2CCC(=O)N(CCc3cccc(F)c3)C2)on1 (centres undefined)	·	·	i	i	·
CN(C)c1ccc(/C=N/N(CCO)C2=NS(=O)(=O)c3ccccc32)cc1	i	i	-7.9*	i	i
O=C(COc1ccc(Cl)cc1Cl)Nc1ccc(CN2CCOCC2)cc1	i	i	i	i	i
COc1ccc(C2NC(=O)NC(O)(C(F)(F)F)C2C(=O)c2ccc(C)cc2)cc1 (centres undefined)	i	i	-7.6*	i	i
CC(=O)Nc1sc(C)c(C)c1C(=O)OCC(=O)N(CC(C)C)c1c(N)n(Cc2ccccc2)c(=O)[nH]c1=O	i	i	-7.8*	i	i
Clc1ccc(OCc2nc3ccccc3[nH]2)cc1	i	i	i	i	i
CCN(C(=O)Cn1nc(C)c([N+](=O)[O-])c1C)C1CCS(=O)(=O)C1 (centres undefined)	i	i	i	i	i
O=C(O)c1ccccc1/C=N/Nc1nc(N2CCCCC2)nc(N2CCCCC2)n1	-6.6*	i	i	i	i
COC(=O)C(C(=O)NCC1CCCO1)C1CCCC1 (centres undefined)	i	i	i	i	i
CCCCN=c1scc(-c2ccc3c(c2)NC(=O)CO3)n1N=C1CCCC1	i	i	i	i	32*
O=C(O)c1cc(-c2ccc(-c3c(-c4ccc5c(c4)OCO5)noc3-c3ccsc3)cc2)nc2ccccc12	i	i	-11*	i	i
CC1CC(C)CN(S(=O)(=O)CC23CCC(CC2=O)C3(C)C)C1 (centres undefined)	i	i	i	i	i
CC(C)C(C(=O)O)N1C(=O)/C(=C/C=C/c2ccco2)SC1=S (centres undefined)	-5.3*	i	i	i	i
